The values below come from PubChem BioAssay AID651748 (Johns Hopkins Ion Channel Center, 2012).

Activity calls are given as the source filed them.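 How the source made its calls: active means a fitted dose response curve plus choline uptake above 120% of control at 33.3 µM; inactive means the rest.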

For the assay, the target named is High affinity choline transporter 1 (Homo sapiens) (UniProt Q9GZV3). Description: CHT activators enhancing choline uptake, dose response, orthogonal assay for CHT activator project, cell-based, 3H-choline uptake, radioactive, HEK293 CHT LV-AA (AID 651748). To be noted: HEK293 hCHT LV-AA cells; series mostly up to 33.3 µM. In a few lines: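 Assay system: CHT LV-AA-expressing HEK293 cells; Medium: HEPES-buffered HBSS, pH 7.4; Reagent: 3H-choline, 50 nM total choline with 10% tritiated; Incubation: 15 min compound pre-incubation then 15 min choline uptake, both 37 °C; Signal: tritium scintillation counting.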
Sequence of High affinity choline transporter 1 (Homo sapiens) (Q9GZV3 whole entry, looked up): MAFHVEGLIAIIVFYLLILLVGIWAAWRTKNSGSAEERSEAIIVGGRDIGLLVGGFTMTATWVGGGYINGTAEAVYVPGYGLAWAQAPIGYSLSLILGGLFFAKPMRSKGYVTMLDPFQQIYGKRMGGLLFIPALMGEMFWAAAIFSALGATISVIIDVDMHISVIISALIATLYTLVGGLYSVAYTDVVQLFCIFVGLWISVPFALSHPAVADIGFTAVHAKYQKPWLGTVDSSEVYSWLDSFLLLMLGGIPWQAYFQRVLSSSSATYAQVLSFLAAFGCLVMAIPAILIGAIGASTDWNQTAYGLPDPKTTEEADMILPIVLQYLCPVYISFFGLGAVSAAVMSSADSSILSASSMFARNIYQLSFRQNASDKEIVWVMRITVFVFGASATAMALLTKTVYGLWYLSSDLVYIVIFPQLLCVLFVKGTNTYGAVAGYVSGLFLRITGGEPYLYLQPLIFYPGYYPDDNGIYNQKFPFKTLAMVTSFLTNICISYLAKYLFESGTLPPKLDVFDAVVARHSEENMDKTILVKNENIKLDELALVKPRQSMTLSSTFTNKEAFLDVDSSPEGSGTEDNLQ
Regarding `Cc1cccc(NCc2nc3ccccc3n2CCOc2ccccc2)c1`, the outcome was inactive. The result for `COc1ccccc1NCc1nc2ccccc2n1CCOc1ccccc1` reads “inactive”; that for `O=C(c1cccc(C(F)(F)F)c1)C1CCCN(Cc2cccn2-c2ncccn2)C1` (centres undefined), “inactive”. As to `Fc1ccc(NCc2nc3ccccc3n2CCOc2ccccc2)cc1`, the outcome was inactive.

For the compound `CCOc1ccc(NCc2nc3ccccc3n2CCOc2ccccc2)cc1`, the result was inactive. Turning to `COc1ccc(NCc2nc3ccccc3n2CCOc2ccccc2)cc1`, the result was inactive. With `Cc1ccc(NCc2nc3ccccc3n2CCOc2ccccc2)cc1`, the outcome was inactive.

With `Brc1ccc(NCc2nc3ccccc3n2CCOc2ccccc2)cc1`, the outcome was inactive. `CC(C)CN1CCN(Cc2cccn2-c2ccc(Cl)cn2)CC1CCO` (centres undefined): the result was inactive. The result for `COc1ccc(NCc2nc3ccccc3n2CCOc2ccccc2Cl)cc1` reads “inactive”; that for `Cc1ccccc1NCc1nc2ccccc2n1CCOc1ccccc1`, “inactive”. Consider `c1ccc(NCc2nc3ccccc3n2CCOc2ccccc2)cc1`, for which the result was inactive. As to `O=C1N(Cc2cccc(Cl)c2)C[C@@H]2C[C@@H](c3cccn3-c3ccccn3)N3CCC[C@@]123`, the outcome was inactive. As for `Clc1ccc(NCc2nc3ccccc3n2CCOc2ccccc2)cc1`, the result was inactive.
